V-ATPase pH = regulators of yeast V-ATPase proton transport; S. cerevisiae, pHLuorin cytosolic pH fluorescence; response, % at 10 µM; actives 0.37% (n = 350,000); AID 504577; in the data active = response mostly above about 7.3%, no sharp cut-off; inactive = mostly below about 5.4%; also: actives read high
Cl transport mod = KCC2 (human) Cl- transport modulation; B-score of Tl+ flux slope (higher = more flux/activation; lower = inhibition) at 10 µM; AID 1456; actives 2.2% (n = 190,000); KCC2 cells, thallium flux FluoZin-2 fluorescence; Q9H2X9;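 active = thallium flux slope and its plate-corrected score both differing from the plate sample mean at a set confidence after two filtering rounds, in either direction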;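 also: slope of fluorescence scaled to starting intensity during 10 to 20 s after thallium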
Target sequence (Q9H2X9 whole entry, looked up): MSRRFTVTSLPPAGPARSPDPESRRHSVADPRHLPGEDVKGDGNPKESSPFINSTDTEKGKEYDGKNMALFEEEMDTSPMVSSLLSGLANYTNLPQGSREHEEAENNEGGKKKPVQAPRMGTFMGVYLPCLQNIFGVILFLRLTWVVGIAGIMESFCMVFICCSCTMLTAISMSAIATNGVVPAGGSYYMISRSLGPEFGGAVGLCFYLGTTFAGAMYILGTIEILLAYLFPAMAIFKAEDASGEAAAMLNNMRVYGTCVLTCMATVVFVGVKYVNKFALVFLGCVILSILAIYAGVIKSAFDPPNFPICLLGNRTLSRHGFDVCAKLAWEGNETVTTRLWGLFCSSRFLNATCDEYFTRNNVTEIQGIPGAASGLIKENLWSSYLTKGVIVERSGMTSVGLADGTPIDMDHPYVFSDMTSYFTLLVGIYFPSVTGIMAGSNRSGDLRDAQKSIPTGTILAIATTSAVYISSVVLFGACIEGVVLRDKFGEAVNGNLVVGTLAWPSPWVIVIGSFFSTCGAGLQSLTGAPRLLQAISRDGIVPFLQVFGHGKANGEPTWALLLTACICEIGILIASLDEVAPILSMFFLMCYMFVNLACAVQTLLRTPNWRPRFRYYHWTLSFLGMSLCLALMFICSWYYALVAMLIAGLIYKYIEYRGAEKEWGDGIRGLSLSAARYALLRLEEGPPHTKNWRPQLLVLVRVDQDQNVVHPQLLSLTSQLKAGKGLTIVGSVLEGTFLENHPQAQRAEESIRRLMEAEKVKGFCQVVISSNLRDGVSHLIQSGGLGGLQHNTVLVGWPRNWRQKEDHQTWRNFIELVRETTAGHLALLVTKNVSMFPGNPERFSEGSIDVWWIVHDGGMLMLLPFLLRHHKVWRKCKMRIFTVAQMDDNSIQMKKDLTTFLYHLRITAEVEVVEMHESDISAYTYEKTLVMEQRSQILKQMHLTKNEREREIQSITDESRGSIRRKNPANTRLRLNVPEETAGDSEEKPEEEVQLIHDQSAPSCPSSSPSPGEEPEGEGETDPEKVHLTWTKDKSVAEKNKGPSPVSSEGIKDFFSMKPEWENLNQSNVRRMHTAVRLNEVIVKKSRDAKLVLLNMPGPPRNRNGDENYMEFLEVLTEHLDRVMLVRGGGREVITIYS
Dynein transport = dynein cargo transport inhibition | 3617.4 mouse cells, GR-EGFP nuclear translocation imaging; test concentration mostly 20 µM; stimulated with dexamethasone, 1 µM; stronger effect = lower value | z-score, hits read low | AID 1381 | actives 0.47% (n = 220,000);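 active = plate z-score of nuclear minus cytoplasmic receptor signal below a set negative limit, without overly bright fluorescence or cell loss, cut at about -3.5 in these data, passing the limit was not always enough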;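 also: z-score of nuclear minus cytoplasmic ring GR-EGFP intensity difference per well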
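Also added: dexamethasone, 1.0 µM final. Medium: tet-free, stripped-serum medium. Detection: fixed, Hoechst-stained cells imaged at 10x for EGFP. Read-out: nuclear-to-cytoplasmic GR-EGFP distribution per well. Times: induction 48 h, compound 1 h, agonist 30 min.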
ABCB6 inh MLPCN = inhibitors of human ABC transporter ABCB6; fluorescence ratio to DMSO, % at 10 µM; AID 602162; K562-ABCB6 porphyrin accumulation, flow cytometry, 1 h; stronger effect = lower value; actives 0.19% (n = 360,000);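 active = fluorescence ratio to DMSO below 75%, the collection mean minus 3 SD; inconclusive = too few cells collected in the well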;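 also: signal is porphyrin accumulated inside mitochondria; 100% equals median channel fluorescence of DMSO control wells; lower ratio means ABCB6 inhibition with less porphyrin fluorescence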
p-CIP stab down = p/CIP protein destabilization; Q05BA5; F442A p/CIP-EGFP cells, EGFP fluorescence, 16 h; decrease of EGFP signal, % at 10 µM; actives 0.01% (n = 290,000); AID 1984;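 active = EGFP signal decrease of at least 30% at 10 µM or well 3 SD below plate mean, unless failing retest; inactive = the rest, including hits failing retest or dose response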
KCC2 sec1 = confirmation of human KCC2 transport modulators. HEK293-KCC2, thallium flux, FluoZin2 fluorescence; stronger effect = higher value. actives 15% (n = 3,700). normalised thallium flux (F/F0 slope) at 10 µM. shares compounds with Cl transport mod;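 active = thallium flux slope above the same plate's solvent-only control mean plus 3 SD; inconclusive = the two replicate wells disagree; inactive = no significant difference from solvent-only control wells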
KCC2 bumet counter = thallium flux despite bumetanide block in KCC2 cells, secondary assay 3; shares compounds with Cl transport mod; normalized thallium flux at 10 µM; HEK293-KCC2 + bumetanide/ouabain, thallium flux FluoZin2; stronger effect = higher value; AID 1714; actives 49% (n = 3,700);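 active = thallium entry rate above the same plate's blocked-transporter control wells by more than 3 SD; inconclusive = the two repeat wells disagree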;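 also: raw slope of fluorescence over initial fluorescence between 10 and 20 s after thallium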
KCC2 secondary2 = KCC2 (human) modulation, second secondary assay. shares compounds with Cl transport mod. HEK293-KCC2, thallium flux FluoZin2 fluorescence; actives lie on both sides; F/F0 rise rate, 10–20 s post-thallium. normalized thallium flux at 10 µM. actives 23% (n = 3,700). AID 1715;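 active = thallium flux slope more than 3 SD above or below the plate's solvent-only control mean, mostly below; inconclusive = the two repeat wells disagreed; inactive = no significant shift from solvent-only controls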;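 also: raw slope with 0.1% DMSO as baseline and bumetanide as block control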
HEK293 Tl flux = parental HEK flux effect, counter-screen | HEK293 parental cells, thallium flux FluoZin2, ouabain; baseline-ratio fluorescence slope, 10–20 s after thallium | actives 46% (n = 3,700) | thallium flux rate (normalised fluorescence) at 10 µM | shares compounds with Cl transport mod;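 active = thallium flux rate significantly above the same plate's solvent-only control wells, beyond their mean plus 3 SD; inconclusive = the two replicate wells gave conflicting results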
KCC2 retest ouab = modulates human KCC2 on retest with ouabain. raw Tl+ flux slope (below DMSO = inhibition, above = activation) at 10 µM. shares compounds with Cl transport mod. actives 48% (n = 3,700). HEK293-KCC2, thallium flux FluoZin2 fluorescence; bidirectional: low = inhibitor, high = activator. AID 1717;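 active = thallium flux slope beyond 3 SD from same-plate DMSO control mean in most replicates, usually higher, sometimes lower; inconclusive = repeat tests gave conflicting results; inactive = no significant difference from controls in most replicates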;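 also: slope of initial-normalized fluorescence between seconds 10 and 20 after thallium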
HEK counter2 = parental HEK flux effect, counter-screen 2; thallium flux slope at 10 µM; shares compounds with Cl transport mod; actives 33% (n = 3,700); HEK293 parental, thallium flux FluoZin-2 fluorescence slope; AID 1718;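 active = thallium flux slope above the same plate's solvent-control mean plus 3 SD in both duplicate wells; inconclusive = duplicate wells that disagreed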;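 also: run without ouabain in cells lacking the KCC2 cotransporter; slope of fluorescence scaled to its starting value between 10 and 20 s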
* hit, by the source's call; ? = inconclusive; . = no result given. This excerpt belongs to a sample that is enriched for hits.

SMILES	V-ATPase pH	Cl transport mod	Dynein transport	ABCB6 inh MLPCN	p-CIP stab down	KCC2 sec1	KCC2 bumet counter	KCC2 secondary2	HEK293 Tl flux	KCC2 retest ouab	HEK counter2
NC(=O)CCN1CCN(C(=O)c2ccc3nc(Cc4cccc(Cl)c4)oc3c2)CC1	0	.	.	99	-3	.	.	.	.	.	.
COc1ccc(S(=O)(=O)N2CCC(C(=O)N3CCc4ccccc4C3)CC2)cc1C	-9	-3.5*	0.28	95	-2	0.007	0.0049	0.024*	0.0076	0.015*	0.01
Cc1onc(-c2ccccc2Cl)c1C(=O)NC(=S)Nc1ccc(C(C)C)cc1	2	9.9*	-0.61	94	-11	0.0076	0.013*	0.029	0.014*	?	0.013*
COC(=O)c1ccc(Nc2c([N+](=O)[O-])c(=O)oc3ccccc23)cc1	3	-4.5*	-0.23	95	-14	0.0085	?	0.029	?	0.027*	?
Cc1ccc(NC(=O)CN2C(=O)NC3(CCCc4ccccc43)C2=O)c([N+](=O)[O-])c1 (stereo not given)	-2	.	.	90	2	.	.	.	.	.	.
CCN(CC)C(=O)CSc1nc2ccccc2c(=O)[nH]1	0	0.25	-0.025	95	-8	.	.	.	.	.	.
N#C/C(=C(/O)COc1ccc(Cl)cc1)c1nc2ccccc2s1	2	-3.7*	0.15	96	-6	0.007	?	0.023*	0.0077	?	0.011
CC(NC(=O)C1CCC(C(=O)NC(C)c2ccccc2)CC1)c1ccccc1 (stereo not given)	2	.	.	102	3	.	.	.	.	.	.
O=C(O)c1nn(Cc2csc(-c3ccccc3)n2)c(=O)c2ccccc12	0	.	.	100	-21	.	.	.	.	.	.
COc1ccc(-c2cn(-c3ccc(C)cc3)c(=O)n2CC(=O)Nc2ccc(OC)cc2OC)cc1	-2	.	0.22	101	12	0.0067	0.0043	0.029	0.0078	0.017	0.011
CC1CCCCC1NC(=O)c1cncc(Br)c1 (stereo not given)	6	0.045	2.2	103	-16	.	.	.	.	.	.
CC(C)c1nc2sc3c(=O)[nH]cnc3c2c2c1CCC2	4	-0.35	3.1	103	-12	.	.	.	.	.	.
CCOc1ccc(-c2nc(C#N)c(N3CCN(Cc4ccccc4)CC3)o2)cc1	0	-4.3*	-0.81	86	-7	0.0078	0.0066	0.027	0.0071	0.023*	0.01
CN(c1cccc2cccnc12)S(=O)(=O)c1ccccc1	1	.	.	100	-2	.	.	.	.	.	.
NC(=S)N=Nc1c(O)n(CCCl)c2ccc(Cl)cc12	1	16*	-0.55	98	1	0.0075	0.041*	?	0.036*	0.047*	0.024*
CC(C)/C=C1\CC/C(=C\c2cccnc2)C1=O	-1	-4.1*	-3.2	99	-5	0.009	0.0054	0.033	0.004	0.018	0.011
CC(C)Cc1csc(NC(=O)c2ccc(Cl)cc2)c1C(=O)O	3	5.2*	-0.039	100	11	0.0091	0.032*	0.029	0.018*	?	?
CCNC(=S)N=Nc1c(O)[nH]c2ccc(C(C)C)cc12	2	10*	0.078	100	-7	?	0.021*	0.034	0.022*	0.026*	0.016*
COc1cccc(C(C)(O)c2nc(-c3cccs3)cs2)c1 (stereo not given)	.	.	.	97	.	.	.	.	.	.	.
CCCCNC(=O)c1onc(CSc2cccc(C)c2)c1C(=O)O	-2	-0.64	-0.14	92	6	.	.	.	.	.	.
O=C(CSc1nnnn1-c1ccccc1)Nc1nsc(-c2ccccc2)n1	2	-6.3*	0.093	101	2	0.017	0.0049	0.024*	0.0076	0.014	0.01
Cc1noc(C)c1NC(=O)Nc1cccc2c1O[C@H](CN(C)C(=O)Nc1ccc(C(F)(F)F)cc1)[C@@H](C)CN([C@H](C)CO)C2=O	0	.	.	97	.	.	.	.	.	.	.
Cn1cc(C(N)=O)c2ccccc21	2	-0.81	-0.54	96	8	.	.	.	.	.	.
CC1CCCCN1C(=S)NC(=O)c1cccs1 (stereo not given)	-1	36*	-0.77	96	-5	0.022*	0.057*	0.039	0.034*	0.05*	0.016*
C=CCn1c(Cc2cccs2)nnc1SCC(=O)c1ccc2ccccc2c1	2	-5.9*	-0.66	90	8	0.0091	?	0.027*	0.0065	0.014*	0.01
SMILES	V-ATPase pH	Cl transport mod	Dynein transport	ABCB6 inh MLPCN	p-CIP stab down	KCC2 sec1	KCC2 bumet counter	KCC2 secondary2	HEK293 Tl flux	KCC2 retest ouab	HEK counter2
Cc1ccc(-c2nnc(Cc3ccc(Cl)cc3)o2)cc1	-2	-2.5	-0.11	95	-13	.	.	.	.	.	.
N#Cc1cccc(NC(=O)c2cc(C3CCCCN3C(=O)CCCc3ccccc3)on2)c1 (stereo not given)	.	.	.	97	.	.	.	.	.	.	.
CCc1nn(CCCC(=O)N(C)Cc2ccccc2)c(=O)c2cc3occc3n12	-2	.	.	103	5	.	.	.	.	.	.
C/C(=N\S(=O)(=O)c1ccc(C)cc1)NC(=S)Nc1ccc(C)cc1	2	0.28	0.54	91	2	.	.	.	.	.	.
Cc1ccc(Nc2nnc(SCc3cc(=O)n4ccsc4n3)s2)c(C)c1	-2	-7.6*	1.9	98	-21	0.0087	0.0068	?	0.0038	0.016*	0.011
COCCN(C(=O)/C=C/c1ccccc1)c1nnc(-c2cccnc2)s1	1	-0.27	-0.36	91	-12	.	.	.	.	.	.
Cc1cc(NC(=S)NC(=O)c2ccco2)c2ccccc2n1	4	29*	-0.98	99	9	?	0.084*	0.066*	0.056*	0.071*	0.058*
Cc1ccc(/C=C2/SC(=O)NC2=S)o1	1	94*	0.52	107	11	?	0.07*	0.098*	0.1*	0.094*	0.099*
CCCNC(=O)c1cc(C2CCCCN2C(=O)c2cc(OC)c(C)c(OC)c2)on1 (stereo not given)	.	.	.	96	.	.	.	.	.	.	.
COc1ccc(NC(=O)CSc2ccc3c4c(cccc24)C(=O)c2ccccc2-3)cc1	-2	.	-2.2	578	-282	.	.	.	.	.	.

Screening data from PubChem BioAssay.
